This is an account of results in PMC7134392 (ChemMedChem, 2018).

The target of experiment [1] is T1, full-length human estrogen receptor α (Homo sapiens, UniProt P03372).
T1 sequence (P03372 1-595): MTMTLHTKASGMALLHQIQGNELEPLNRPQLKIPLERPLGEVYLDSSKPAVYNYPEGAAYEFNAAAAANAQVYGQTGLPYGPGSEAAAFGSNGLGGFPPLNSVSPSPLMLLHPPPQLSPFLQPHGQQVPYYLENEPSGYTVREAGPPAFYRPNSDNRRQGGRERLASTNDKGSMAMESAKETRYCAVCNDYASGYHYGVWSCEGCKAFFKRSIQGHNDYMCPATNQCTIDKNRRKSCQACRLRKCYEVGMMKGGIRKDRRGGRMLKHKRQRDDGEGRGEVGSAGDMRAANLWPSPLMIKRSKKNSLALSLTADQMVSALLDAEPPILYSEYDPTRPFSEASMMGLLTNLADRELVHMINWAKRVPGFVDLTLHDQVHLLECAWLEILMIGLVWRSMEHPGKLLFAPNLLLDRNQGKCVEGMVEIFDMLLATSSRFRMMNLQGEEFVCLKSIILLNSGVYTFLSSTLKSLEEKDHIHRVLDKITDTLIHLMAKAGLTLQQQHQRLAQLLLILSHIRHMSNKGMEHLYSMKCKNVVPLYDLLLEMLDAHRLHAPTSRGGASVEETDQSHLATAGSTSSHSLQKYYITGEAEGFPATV
Put plainly: Competitive radiometric ligand binding assay, ERα. As to conditions: relative binding affinity, estradiol = 100; single determinations for RBA < 0.01.

For experiment [2], the system named is RAW264.7 cells. Nature of the experiment: Toxicity. Format: cell-based. As to conditions: read-out: IC50 Toxicity (Tox.), Alamar blue cell viability. An outline of the steps:
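RAW264.7 cells were grown in RPMI 1640 with 10% FCS, 50 μM 2-mercaptoethanol and penicillin/streptomycin. Cells were seeded at 50,000 per well in phenol-red-free medium ≥12 h beforehand. In the TNFα assay setting, cells were dosed with test compound from 50 μM to 0.023 μM (three-fold steps) or DMSO. Viability was read by Alamar blue. Means ± SD are from 3 independent experiments.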

Experiment [3] addresses full-length human estrogen receptor β (Homo sapiens, UniProt Q92731). Nature of the experiment: Competitive radiometric ligand binding assay, ERβ. To be noted: relative binding affinity, estradiol = 100; single determinations for RBA < 0.01. In a few lines:
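Full-length human ERβ incubated with radiolabelled estradiol tracer and competing test compound on ice for 18–24 h. Receptor-bound tracer was adsorbed onto hydroxyapatite, washed with buffer, and counted by scintillation. Affinity was expressed as RBA relative to estradiol = 100. Most values are the average of 2–3 determinations ± SD.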

Chain of full-length human estrogen receptor β (Q92731 whole entry): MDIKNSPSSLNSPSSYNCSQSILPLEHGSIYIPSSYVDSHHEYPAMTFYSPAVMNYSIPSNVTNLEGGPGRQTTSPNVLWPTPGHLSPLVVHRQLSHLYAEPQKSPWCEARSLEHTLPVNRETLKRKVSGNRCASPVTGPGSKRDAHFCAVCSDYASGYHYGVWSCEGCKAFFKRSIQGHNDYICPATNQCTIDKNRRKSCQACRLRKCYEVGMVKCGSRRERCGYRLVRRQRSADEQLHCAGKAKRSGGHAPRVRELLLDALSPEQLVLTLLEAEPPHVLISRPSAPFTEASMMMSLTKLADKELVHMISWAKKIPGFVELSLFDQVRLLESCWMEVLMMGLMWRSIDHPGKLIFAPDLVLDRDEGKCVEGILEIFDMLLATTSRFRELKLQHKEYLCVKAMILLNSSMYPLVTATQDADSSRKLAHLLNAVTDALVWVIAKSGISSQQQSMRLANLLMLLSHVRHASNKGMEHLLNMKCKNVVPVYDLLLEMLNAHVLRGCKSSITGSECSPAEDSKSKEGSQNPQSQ

As for `Cc1c(-c2ccc(O)cc2)nn(-c2ccc(O)cc2)c1-c1ccc(OCCN2CCCCC2)cc1` [Compound 1, methyl-piperidino-pyrazole], the “RBA ERα” value in experiment [1] is listed as 12.0 ± 2.0. For the same compound, the IC50 (in general, the concentration that inhibits the measured activity by half) in experiment [2] came to 11.5 ± 2.4 µM. The “RBA ERβ” value in experiment [3] is 0.05 ± 0.01.
